The text below walks through data of paper PMC6613170 (Proceedings of the National Academy of Sciences of the …, 2019).

pEC50: −log10 of the molar value.

The subject of series [1] is MDCK cells. Put plainly: MDCK cyst assay. In kind it is cell-based, canine.
Series [2] relates to OX161 cells. Put plainly: OX161 cyst assay. It counts as cell-based, human.
Series [3] concerns CFTR. Put plainly: CFTR assay. It counts as cell-based, canine. The following applies: 100 nM PGE2.
The test system of series [4] is MDCK cells. Put plainly: cAMP ELISA in forskolin-challenged MDCK cells. It counts as cell-based, canine. The note with it: 15 min. The gist of the method:
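MDCK cells in 2D culture (DMEM, 10% FBS) are pretreated for 1 h with test compound (3 µM), with or without roflumilast (100 nM), then challenged with forskolin (3 µM, 15 min). Intracellular and extracellular cAMP are measured with a commercial cAMP ELISA kit. Intracellular data are mean ± SD of n = 7 experiments; extracellular data come from three independent experiments.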
A general note: In an ELISA, binding on a coated surface is turned into a signal by an enzyme label.

Series [5] relates to MDCK cells. Put plainly: DNA normalized ATP levels in MDCK cystic cultures. In kind it is cell-based, canine. The note with it: MR-L2 3 µM; ± SD.
The target in series [6] is PDE4B1 (Homo sapiens, UniProt Q07343). Put plainly: cAMP phosphodiesterase assay, long isoform PDE4B1. In kind it is biochemical. In a few lines:
(§1)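 PDE4 constructs, including site-directed mutants, are expressed from pcDNA3.1 in transfected mammalian cells. Cells are lysed mechanically in KHEM buffer (50 mM KCl, 10 mM EGTA, 50 mM Hepes, 1.92 mM MgCl2, pH 7.4). Lysate is cleared at 2,000 × g for 10 min, then 100,000 × g for 30 min. Supernatant (200 ng–1 µg protein per reaction, BCA) is assayed for cAMP hydrolysis for 10 min under linear conditions.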

In series [7] the target is DD1-R499D-PDE4D5 (Homo sapiens, UniProt Q08499, N238A/N239A/R237A/R563D). Put plainly: cAMP phosphodiesterase assay, dimerization-deficient mutant. In kind it is biochemical. In a few lines: (§2)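 PDE4 constructs were expressed from pcDNA3.1 (mutants by site-directed mutagenesis) after lipid transfection into mammalian cells. Lysate was spun at 2,000 × g for 10 min, then 100,000 × g for 30 min, and supernatant protein was measured by BCA. cAMP hydrolysis used 200 ng–1 µg protein per reaction for 10 min, within the linear range.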
DD1-R499D-PDE4D5, sequence (Q08499 1-745 isoform Q08499-6 R173A/N174A/N175A/R499D): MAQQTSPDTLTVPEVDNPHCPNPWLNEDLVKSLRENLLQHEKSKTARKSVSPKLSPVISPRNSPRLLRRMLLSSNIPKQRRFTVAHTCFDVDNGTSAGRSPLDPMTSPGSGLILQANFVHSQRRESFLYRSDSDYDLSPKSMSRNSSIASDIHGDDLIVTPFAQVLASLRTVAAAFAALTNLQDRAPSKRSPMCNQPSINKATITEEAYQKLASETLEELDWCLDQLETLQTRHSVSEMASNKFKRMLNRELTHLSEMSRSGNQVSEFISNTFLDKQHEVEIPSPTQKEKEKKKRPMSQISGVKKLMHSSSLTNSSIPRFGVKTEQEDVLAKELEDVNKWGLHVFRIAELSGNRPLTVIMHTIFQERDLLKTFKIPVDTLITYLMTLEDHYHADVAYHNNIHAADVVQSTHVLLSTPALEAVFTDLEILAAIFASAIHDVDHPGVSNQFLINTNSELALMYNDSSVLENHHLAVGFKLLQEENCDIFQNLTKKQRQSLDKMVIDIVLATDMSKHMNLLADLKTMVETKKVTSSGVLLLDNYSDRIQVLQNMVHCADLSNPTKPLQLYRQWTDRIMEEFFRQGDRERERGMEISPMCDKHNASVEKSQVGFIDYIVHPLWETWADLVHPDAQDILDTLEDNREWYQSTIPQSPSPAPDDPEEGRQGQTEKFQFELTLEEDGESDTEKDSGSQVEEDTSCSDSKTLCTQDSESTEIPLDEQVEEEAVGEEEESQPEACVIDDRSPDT

For series [8], the system named is truncated core catalytic domain of PDE4D without UCR1, UCR2, and C-terminal tail. Put plainly: cAMP phosphodiesterase assay, truncated catalytic domain construct. In kind it is biochemical. The note with it: n = 4. In a few lines: as §1
For series [9], the system named is MDCK cells. Put plainly: xCELLigence impedance-based proliferation assay. The following applies: 2D culture; MR-L2 added 24 h after inception. It counts as cell-based, canine. The gist of the method:
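MDCK cells are plated at 5,000 cells per well in 2D culture and left to adhere for 24 h. Test compound is then added, and cell number is followed by xCELLigence electrical-impedance monitoring.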

Series [10] concerns the target PDE4A4 (Homo sapiens, UniProt P27815). Put plainly: cAMP phosphodiesterase assay, long isoform PDE4A4. In kind it is biochemical. The following applies: compared with the other long isoforms. The gist of the method: as §2
Series [11] concerns the target Ser651Asp-PDE4D5 (Homo sapiens, UniProt Q08499, S715D). Put plainly: cAMP phosphodiesterase assay, Erk phosphomimetic mutant. In kind it is biochemical. In a few lines: as §2
Series [12] deals with PDE4C3 (Homo sapiens, UniProt Q08493). Put plainly: cAMP phosphodiesterase assay, long isoform PDE4C3. In kind it is biochemical. In a few lines:
as §1

In series [13] the target is S133D-PDE4D5 (Homo sapiens, UniProt Q08499, S197D). Put plainly: cAMP phosphodiesterase assay, MK2 phosphomimetic mutant. In kind it is biochemical. In a few lines: as §2
S133D-PDE4D5, sequence (Q08499 1-745 isoform Q08499-6 S133D): as the sequence (Q08499 1-745 isoform Q08499-6 R173A/N174A/N175A/R499D) above, with S133D, A173R, A174N, A175N, D499R counted along it
In series [14] the target is human long form PDE4D5 (Homo sapiens, UniProt Q08499). Put plainly: cAMP phosphodiesterase assay, long isoform PDE4D5. It counts as biochemical. In a few lines: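 Human PDE4D5 is expressed from pcDNA3.1 in transfected mammalian cells. The 100,000 × g supernatant of KHEM-buffer lysates (200 ng–1 µg protein) is assayed for cAMP hydrolysis for 10 min under linear conditions, with test compound at 3, 10, 30 and 100 µM. Velocity is analysed by Eadie–Hofstee plot to give Vmax and Km for cAMP.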
human long form PDE4D5, sequence (Q08499 1-745 isoform Q08499-6): as the sequence (Q08499 1-745 isoform Q08499-6 R173A/N174A/N175A/R499D) above, with A173R, A174N, A175N, D499R counted along it

In series [15] the test system is primary human ADPKD cells. Put plainly: Primary human kidney cell cyst assay. In kind it is cell-based. The gist of the method: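 Primary epithelial cells from single kidney cysts of an ADPKD patient are grown in biogels with RenalCyte medium. Cysts form spontaneously or with 10 nM vasopressin, across graded test compound concentrations. Cysts are counted by manual imaging or automated whole-well imaging. Values are given as SD of four treatments.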

Series [16] has as its target S126D:S133D-PDE4D5 (Homo sapiens, UniProt Q08499, S190D/S197D). Put plainly: cAMP phosphodiesterase assay, PKA/MK2 double phosphomimetic mutant. It counts as biochemical. The note with it: relative to S126D-PDE4D5. In a few lines: as §1
For series [17], the system named is short isoforms of PDE4A, B, and D families. Put plainly: cAMP phosphodiesterase assay, short PDE4 isoforms. It counts as biochemical. The gist of the method:
as §1

Series [18] concerns primary human ADPKD cells. Put plainly: Primary human ADPKD cell viability. It counts as cell-based. The note with it: unstimulated and vasopressin-treated cultures. In a few lines:
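Primary epithelial cells cultured from single kidney cysts of a patient with ADPKD, kept in supplier's proprietary media. For the cyst assay, cells were grown in biogels with RenalCyte media in 96- or 384-well format. Viability was read as luminescence-based detection of ATP as a function of living cells.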

S126D:S133D-PDE4D5, sequence (Q08499 1-745 isoform Q08499-6 S126D/S133D): as the sequence (Q08499 1-745 isoform Q08499-6 R173A/N174A/N175A/R499D) above, with S126D, S133D, A173R, A174N, A175N, D499R counted along it
PDE4B1, sequence (Q07343 whole entry, species assumed, canonical isoform): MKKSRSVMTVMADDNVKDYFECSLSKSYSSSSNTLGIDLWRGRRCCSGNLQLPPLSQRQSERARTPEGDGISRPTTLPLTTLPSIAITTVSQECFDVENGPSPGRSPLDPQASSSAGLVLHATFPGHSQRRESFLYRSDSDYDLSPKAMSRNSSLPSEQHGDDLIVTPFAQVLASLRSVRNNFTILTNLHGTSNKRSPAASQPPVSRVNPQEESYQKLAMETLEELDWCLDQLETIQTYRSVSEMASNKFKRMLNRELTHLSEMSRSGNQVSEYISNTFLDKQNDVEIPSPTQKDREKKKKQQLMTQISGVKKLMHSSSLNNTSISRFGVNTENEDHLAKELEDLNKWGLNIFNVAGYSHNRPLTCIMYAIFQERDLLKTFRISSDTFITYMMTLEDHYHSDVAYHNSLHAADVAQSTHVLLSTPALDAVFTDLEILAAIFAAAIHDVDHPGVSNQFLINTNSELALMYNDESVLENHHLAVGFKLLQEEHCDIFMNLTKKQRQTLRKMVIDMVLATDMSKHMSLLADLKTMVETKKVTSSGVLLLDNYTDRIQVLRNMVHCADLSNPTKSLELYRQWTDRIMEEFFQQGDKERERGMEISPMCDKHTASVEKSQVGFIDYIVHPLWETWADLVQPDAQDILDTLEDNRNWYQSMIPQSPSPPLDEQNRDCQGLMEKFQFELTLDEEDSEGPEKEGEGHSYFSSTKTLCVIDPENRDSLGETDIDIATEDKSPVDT
Ser651Asp-PDE4D5, sequence (Q08499 1-745 isoform Q08499-6 S651D): as the sequence (Q08499 1-745 isoform Q08499-6 R173A/N174A/N175A/R499D) above, with A173R, A174N, A175N, D499R, S651D counted along it
PDE4A4, sequence (P27815 whole entry, canonical isoform): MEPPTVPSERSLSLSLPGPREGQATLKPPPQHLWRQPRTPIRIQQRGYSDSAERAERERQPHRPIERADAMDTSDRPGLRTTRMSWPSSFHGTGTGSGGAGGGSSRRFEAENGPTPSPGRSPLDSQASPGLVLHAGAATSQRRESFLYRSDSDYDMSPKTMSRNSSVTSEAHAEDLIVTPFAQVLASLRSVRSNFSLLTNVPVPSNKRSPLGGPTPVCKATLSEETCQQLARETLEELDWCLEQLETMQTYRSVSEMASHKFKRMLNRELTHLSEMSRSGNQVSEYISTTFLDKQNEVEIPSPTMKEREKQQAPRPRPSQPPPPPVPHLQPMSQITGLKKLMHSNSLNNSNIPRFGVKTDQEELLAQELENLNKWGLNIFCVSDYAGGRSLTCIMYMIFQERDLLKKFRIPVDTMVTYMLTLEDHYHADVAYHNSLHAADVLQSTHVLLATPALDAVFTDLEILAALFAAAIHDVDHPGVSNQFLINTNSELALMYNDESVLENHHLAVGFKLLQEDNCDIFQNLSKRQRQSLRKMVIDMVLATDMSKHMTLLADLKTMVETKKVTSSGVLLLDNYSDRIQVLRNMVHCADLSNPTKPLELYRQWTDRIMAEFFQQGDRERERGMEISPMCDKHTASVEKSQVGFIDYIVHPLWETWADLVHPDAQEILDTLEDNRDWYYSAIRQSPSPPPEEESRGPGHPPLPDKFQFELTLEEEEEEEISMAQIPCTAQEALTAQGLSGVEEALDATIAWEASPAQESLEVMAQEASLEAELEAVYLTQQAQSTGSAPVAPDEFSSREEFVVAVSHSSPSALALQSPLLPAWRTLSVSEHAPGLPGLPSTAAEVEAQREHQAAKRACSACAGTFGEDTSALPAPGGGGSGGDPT
PDE4C3, sequence (Q08493 1-680 isoform Q08493-3, species assumed): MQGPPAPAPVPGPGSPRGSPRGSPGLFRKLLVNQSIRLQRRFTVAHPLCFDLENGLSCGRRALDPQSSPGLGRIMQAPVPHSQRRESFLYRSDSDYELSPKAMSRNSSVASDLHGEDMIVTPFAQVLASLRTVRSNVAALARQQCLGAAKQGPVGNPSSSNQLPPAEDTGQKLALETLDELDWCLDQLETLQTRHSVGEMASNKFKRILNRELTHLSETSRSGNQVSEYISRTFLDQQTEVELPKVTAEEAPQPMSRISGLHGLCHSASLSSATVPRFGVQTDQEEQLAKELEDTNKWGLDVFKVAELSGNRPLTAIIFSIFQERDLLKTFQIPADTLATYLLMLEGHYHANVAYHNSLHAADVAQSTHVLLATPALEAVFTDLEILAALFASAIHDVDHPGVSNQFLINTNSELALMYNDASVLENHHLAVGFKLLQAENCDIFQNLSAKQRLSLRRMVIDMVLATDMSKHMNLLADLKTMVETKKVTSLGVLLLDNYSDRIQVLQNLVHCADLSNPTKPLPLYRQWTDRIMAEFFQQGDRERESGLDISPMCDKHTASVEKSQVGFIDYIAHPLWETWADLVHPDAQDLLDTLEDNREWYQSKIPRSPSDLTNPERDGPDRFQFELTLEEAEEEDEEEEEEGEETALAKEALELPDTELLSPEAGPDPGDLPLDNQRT

In the case of `COc1ccc(C2CNC(=O)C2)cc1OC1CCCC1` (stereo not shown) [rolipram, reference compound], the “effect on agonist-driven (PGE2-induced) cyst formation” value in series [1] (increasing concentrations of rolipram) is reported as “exacerbates agonist-driven cyst formation in a concentration-dependent manner”. Also, in [2] (challenge with rolipram, 3D culture), the “cystogenesis of OX161 cells” value is “enhanced”.
Turning to `O=C(O)c1ccc(/C=C2\SC(=S)N(c3cccc(C(F)(F)F)c3)C2=O)cc1` [CFTRINH172, reference compound], in series [3] (CFTR inhibitor 100 µM), the PGE2-induced membrane depolarization result is “reversed”.
With `O=C(Nc1c(Cl)cncc1Cl)c1ccc(OC(F)F)c(OCC2CC2)c1` [roflumilast, reference compound], the “effect on suppression of forskolin-stimulated cAMP accumulation by MR-L2 (3 µM)” value in [4] (roflumilast 100 nM cotreatment, forskolin 3 µM) is “ablated the suppressive effect of MR-L2”. Further, the “effect on suppression of cystogenesis by MR-L2 (3 µM)” value in series [1] (roflumilast 100 nM, PGE2 300 nM) is “interdict the suppression of cystogenesis”.
The pEC50 is −log10 of the EC50, conventionally taken in molar units. On to `CCc1nc(-c2ccc(Cl)c(F)c2)nn1CC(=O)NCc1cc(Cl)cc(Cl)c1` [MR-L2, 2-(3-(4-chloro-3-fluorophenyl)-5-ethyl-1H-1,2,4-triazol-1-yl)-N-(3,5-dichlorobenzyl)acetamide], for which the “reduction in the ATP/DNA ratio” value in series [5] is on record as 15.6 ± 30%. Further, the “activation of PDE4B1” value in [6] is “activates”. In addition, the “activation of DD1-R499D-PDE4D5” value in series [7] is listed as “complete loss of sensitivity to activation”. For the same molecule, the “intracellular cAMP elevation in response to forskolin” value in series [4] (1-h pretreatment with MR-L2, forskolin 3 µM) is reported as “significantly suppressed cAMP elevation”. In addition, in series [4] (MR-L2 3 µM, 1 h before forskolin 3 µM), the “extracellular level of cAMP” value is “significantly reduced”. Besides, the PGE2-stimulated cyst formation entry in [1] (MR-L2 3 µM, incremental PGE2 concentrations) is “suppressed”. For the same molecule, the forskolin-induced cyst formation entry in [1] (MR-L2 3 µM, incremental forskolin concentrations) is “suppressed forskolin-induced cyst formation”. In addition, the pEC50 in [1] (read-out: EC50, suppression of PGE2-induced cyst formation, PGE2 300 nM) was 6.00. Further, the “activation of truncated core catalytic domain of PDE4D” value in series [8] is given as “does not activate”. In addition, the “effect on cell number (cytotoxicity)” value in series [9] is on record as “no effect”. In addition, the “activation of PDE4A4” value in [10] is “slightly enhanced magnitude of activation”. Also, the “activation of Ser651Asp-PDE4D5” value in series [11] was “comparable increase in activity to that seen when employing wild-type PDE4D5”. For the same molecule, the “activation of PDE4C3” value in [12] is on record as “activates”. In addition, in series [13], the “activation of S133D-PDE4D5” value was “activated by MR-L2 to a similar extent to wild-type PDE4D5”. In addition, in [3] (MR-L2 preincubation 40 min), the “PGE2-elicited CFTR activity (membrane depolarization)” value was “clearly suppressed in a concentration-dependent manner”. The “mode of action on cAMP hydrolysis by PDE4D5” value in [14] was “reversible, noncompetitive activator”. Besides, the “increase in activity over basal levels” value in series [14] (maximally effective concentrations of MR-L2) is approximately 60%. For the same molecule, the “number of cysts formed in 3D culture” value in [15] (unstimulated (spontaneous cyst formation)) and in series [15] (vasopressin-treated (10 nM)) was “clearly suppressed the number of cysts” in each case. Moreover, in series [16], the “activation of S126D:S133D-PDE4D5” value is given as “partially restore sensitivity”. Further, in series [2] (concentration-dependent), the “PGE2-stimulated cystogenesis of OX161 cells” value is on record as “attenuated”. For the same molecule, the “activation of short PDE4 isoforms” value in [17] is listed as “did not activate”. Besides, in series [18], the cell viability entry is on record as “without adversely affecting cell viability”.
